We go through four molecules from ChEMBL document CHEMBL1137701, “Synthesis, characterization and antimicrobial activity of Co(II), Zn(II) and Cd(II) complexes with N-benzyloxycarbonyl-S-phenylalanine” (2009).

≈ marks a conversion by molar mass, not a printed value.

Common to all, as to format: functional
The test system of assay [1] is Klebsiella pneumoniae. The assay can be described thus: Antibacterial activity against Klebsiella pneumoniae NCIMB 9111 after 24 hrs by broth microdilution method. To be noted: NCIMB 9111, 24 h. Summed up:
(§1)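 Broth microdilution in Mueller-Hinton broth, run to NCCLS (2001). Overnight cultures were set to 2×10^6 CFU/ml final per well. Compounds were dissolved in 1% DMSO and tested as two-fold serial dilutions. TTC (0.05% final) served as growth indicator. Growth was read by absorbance at 600 nm after 24 h at 37 °C. MIC was the lowest concentration with no visible growth. Triplicate, with two growth controls.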
(In broth dilution the organism is exposed to a series of concentrations in liquid medium.)

Assay [2] deals with Staphylococcus epidermidis. The assay can be described thus: Antibacterial activity against Staphylococcus epidermidis ATCC 12228 at 20 ug/disk after 24 hrs by agar diffusion method. To be noted: ATCC 12228, 24 h, read-out: IZ. Summed up: (§2)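 Disc diffusion on 4-mm Mueller-Hinton agar, inoculated from 24 h MHB cultures (37 °C) diluted to 2×10^6 CFU/ml to give semiconfluent growth. 6-mm discs were impregnated with 1 mg/ml DMSO stock solutions. Plates were incubated 24 h at 37 °C and inhibition zone diameters measured in mm. DMSO solvent control; triplicate, averaged.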
Background: A growth-free zone around the sample is the usual read-out of agar diffusion tests.

The subject of assay [3] is Candida albicans. The assay can be described thus: Antifungal activity against Candida albicans ATCC 24433 at 20 ug/disk after 72 hrs by agar diffusion method. The settings on record: ATCC 24433, 72 h, read-out: IZ. Summed up:
(§3)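 Candida albicans grown 24 h at 25 °C in Sabouraud dextrose broth and diluted to 1×10^8 CFU/ml. This inoculum was spread on 4-mm Sabouraud dextrose agar. 6-mm discs were impregnated with 1 mg/ml DMSO stock solutions and incubated 72 h at 26 °C. Inhibition zone diameters measured in mm; DMSO control; triplicate, averaged.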

Assay [4] concerns Micrococcus luteus. The assay can be described thus: Antibacterial activity against Micrococcus luteus ATCC 10240 after 24 hrs by broth microdilution method. To be noted: ATCC 10240, 24 h. Summed up: as §1
For assay [5], the system named is Bacillus subtilis. The assay can be described thus: Antibacterial activity against Bacillus subtilis ATCC 6633 at 20 ug/disk after 24 hrs by agar diffusion method. The settings on record: ATCC 6633, 24 h, read-out: IZ. Summed up:
as §2

Assay [6] relates to Candida albicans. The assay can be described thus: Antifungal activity against Candida albicans ATCC 10259 after 48 hrs by broth microdilution method. The gist of the method: (§4)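 Broth microdilution (NCCLS) in Sabouraud dextrose broth, 2×10^5 CFU/ml per well. Compounds in 1% DMSO were two-fold serially diluted over 62.5–1000, with 0.05% final triphenyltetrazolium chloride as growth indicator. Plates were incubated 48 h at 26 °C and growth read by absorbance at 600 nm. MIC is the lowest concentration without visible growth. Triplicate, with two growth controls.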

In assay [7] the test system is Staphylococcus aureus. The assay can be described thus: Antibacterial activity against Staphylococcus aureus ATCC 25923 at 20 ug/disk after 24 hrs by agar diffusion method. To be noted: ATCC 25923, 24 h, read-out: IZ. Summed up: as §2
Assay [8] concerns Staphylococcus aureus. The assay can be described thus: Antibacterial activity against Staphylococcus aureus ATCC 25923 after 24 hrs by broth microdilution method. The settings on record: ATCC 25923, 24 h. The gist of the method:
as §1

The subject of assay [9] is Pseudomonas aeruginosa. The assay can be described thus: Antibacterial activity against Pseudomonas aeruginosa ATCC 27853 after 24 hrs by broth microdilution method. To be noted: ATCC 27853, 24 h. The gist of the method:
as §1

Assay [10] has as its system Escherichia coli. The assay can be described thus: Antibacterial activity against Escherichia coli ATCC 25922 at 20 ug/disk after 24 hrs by agar diffusion method. The settings on record: ATCC 25922, 24 h, read-out: IZ. Summed up: as §2
The test system of assay [11] is Klebsiella pneumoniae. The assay can be described thus: Antibacterial activity against Klebsiella pneumoniae NCIMB 9111 at 20 ug/disk after 24 hrs by agar diffusion method. The settings on record: NCIMB 9111, 24 h, read-out: IZ. The gist of the method:
as §2

Assay [12] has as its system Candida albicans. The assay can be described thus: Antifungal activity against Candida albicans ATCC 24433 after 48 hrs by broth microdilution method. The gist of the method:
as §4

Assay [13] relates to Pseudomonas aeruginosa. The assay can be described thus: Antibacterial activity against Pseudomonas aeruginosa ATCC 27853 at 20 ug/disk after 24 hrs by agar diffusion method. To be noted: ATCC 27853, 24 h, read-out: IZ. Summed up: as §2
The test system of assay [14] is Escherichia coli. The assay can be described thus: Antibacterial activity against Escherichia coli ATCC 25922 after 24 hrs by broth microdilution method. The settings on record: ATCC 25922, 24 h. The gist of the method: as §1
Assay [15] relates to Candida albicans. The assay can be described thus: Antifungal activity against Candida albicans ATCC 10259 at 20 ug/disk after 72 hrs by agar diffusion method. The settings on record: ATCC 10259, 72 h, read-out: IZ. The gist of the method: as §3
For assay [16], the system named is Staphylococcus epidermidis. The assay can be described thus: Antibacterial activity against Staphylococcus epidermidis ATCC 12228 after 24 hrs by broth microdilution method. To be noted: ATCC 12228, 24 h. Summed up: as §1
In assay [17] the test system is Enterococcus faecalis. The assay can be described thus: Antibacterial activity against Enterococcus faecalis ATCC 29212 at 20 ug/disk after 24 hrs by agar diffusion method. To be noted: ATCC 29212, 24 h, read-out: IZ. Summed up:
as §2

Assay [18] concerns Micrococcus luteus. The assay can be described thus: Antibacterial activity against Micrococcus luteus ATCC 10240 at 20 ug/disk after 24 hrs by agar diffusion method. To be noted: ATCC 10240, 24 h, read-out: IZ. Summed up: as §2
For assay [19], the system named is Bacillus subtilis. The assay can be described thus: Antibacterial activity against Bacillus subtilis ATCC 6633 after 24 hrs by broth microdilution method. The settings on record: ATCC 6633, 24 h. The gist of the method: as §1
For assay [20], the system named is Enterococcus faecalis. The assay can be described thus: Antibacterial activity against Enterococcus faecalis ATCC 29212 after 24 hrs by broth microdilution method. To be noted: ATCC 29212, 24 h. Summed up:
as §1

In assay [21] the test system is Micrococcus luteus. The assay can be described thus: Antibacterial activity against Micrococcus luteus ATCC 10240 at 10 ug/disk after 24 hrs by agar diffusion method. The settings on record: ATCC 10240, 24 h, read-out: IZ. Summed up:
(§5)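 Reference antibiotic discs (ampicillin or amikacin) placed on 4-mm Mueller-Hinton agar inoculated to semiconfluent growth from 2×10^6 CFU/ml suspensions. Incubation 24 h at 37 °C, then inhibition zone diameter read in mm. Triplicate, averaged; done per NCCLS 1993 disc standard.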

The subject of assay [22] is Bacillus subtilis. The assay can be described thus: Antibacterial activity against Bacillus subtilis ATCC 6633 at 10 ug/disk after 24 hrs by agar diffusion method. To be noted: ATCC 6633, 24 h, read-out: IZ. The gist of the method: as §5
Assay [23] deals with Staphylococcus epidermidis. The assay can be described thus: Antibacterial activity against Staphylococcus epidermidis ATCC 12228 at 10 ug/disk after 24 hrs by agar diffusion method. To be noted: ATCC 12228, 24 h, read-out: IZ. Summed up: as §5
Assay [24] concerns Klebsiella pneumoniae. The assay can be described thus: Antibacterial activity against Klebsiella pneumoniae NCIMB 9111 at 10 ug/disk after 24 hrs by agar diffusion method. To be noted: NCIMB 9111, 24 h, read-out: IZ. The gist of the method:
as §5

Assay [25] relates to Enterococcus faecalis. The assay can be described thus: Antibacterial activity against Enterococcus faecalis ATCC 29212 at 10 ug/disk after 24 hrs by agar diffusion method. The settings on record: ATCC 29212, 24 h, read-out: IZ. Summed up:
as §5

The test system of assay [26] is Escherichia coli. The assay can be described thus: Antibacterial activity against Escherichia coli ATCC 25922 at 10 ug/disk after 24 hrs by agar diffusion method. The settings on record: ATCC 25922, 24 h, read-out: IZ.
Assay [27] relates to Staphylococcus aureus. The assay can be described thus: Antibacterial activity against Staphylococcus aureus ATCC 25923 at 10 ug/disk after 24 hrs by agar diffusion method. The settings on record: ATCC 25923, 24 h, read-out: IZ. Summed up: as §5
Assay [28] has as its system Pseudomonas aeruginosa. The assay can be described thus: Antibacterial activity against Pseudomonas aeruginosa ATCC 27853 at 10 ug/disk after 24 hrs by agar diffusion method. To be noted: ATCC 27853, 24 h, read-out: IZ. The gist of the method: as §5

Regarding `O=C(N[C@@H](Cc1ccccc1)C(=O)O)OCc1ccccc1`, the MBC in [1], in assay [4], in assay [8], in assay [9], in assay [14] and in assay [16] was more than 3340 µM throughout. The MBC in [19] is 3340 µM (≈ 1000 µg/mL); in [20], more than 3340 µM. The MIC in assay [1] is 3340 µM (≈ 1000 µg/mL); in assay [4] it was 3340 µM (≈ 1000 µg/mL); in assay [6] (ATCC 10259, 48 h) it was 830 µM (≈ 248 µg/mL); in [8] it was 3340 µM (≈ 1000 µg/mL); in assay [9] it was more than 3340 µM; in [12] (ATCC 24433, 48 h) it was 830 µM (≈ 248 µg/mL). Also, the MIC in [14] was 3340 µM (≈ 1000 µg/mL); in assay [16], 3340 µM (≈ 1000 µg/mL); in assay [19] it was 1670 µM (≈ 500 µg/mL); in [20], more than 3340 µM. In addition, the zone of inhibition at 20 µg/disc in assay [2] came out at 8 mm; in assay [3], 0 mm; in [5], 0 mm; in assay [7], 0 mm; in assay [10], 0 mm; in [11], 0 mm. The zone of inhibition at 20 µg/disc in assay [13], in assay [15], in assay [17] and in assay [18] was 0 mm throughout. For the same molecule, the MFC in [6] (ATCC 10259, 48 h) came out at 1660 µM (≈ 497 µg/mL); in [12] (ATCC 24433, 48 h), 1660 µM (≈ 497 µg/mL).

Take `NCC[C@H](O)C(=O)N[C@@H]1C[C@H](N)[C@@H](O[C@H]2O[C@H](CN)[C@@H](O)[C@H](O)[C@H]2O)[C@H](O)[C@H]1O[C@H]1O[C@H](CO)[C@@H](O)[C@H](N)[C@H]1O` [AMIKACIN]: the MBC in [1] was found to be 9 µM (≈ 5.27 µg/mL); in assay [9] it was 12 µM (≈ 7.03 µg/mL); in assay [14] it was 6 µM (≈ 3.51 µg/mL). Moreover, the figures for the MIC in [1], in assay [9] and in assay [14] were 3 µM (≈ 1.76 µg/mL), 6 µM (≈ 3.51 µg/mL) and 3 µM (≈ 1.76 µg/mL), respectively. For the same molecule, the zone of inhibition at 10 µg/disc in [21] came to 31 mm; in assay [22] it was 32 mm; in assay [23] it was 33 mm; in assay [24] it was 25 mm; in assay [25], 23 mm; in assay [26] it was 30 mm. For the same molecule, the values for the zone of inhibition at 10 µg/disc in [27] and in assay [28] were 25 mm and 30 mm, respectively.

Take `CC1(C)S[C@@H]2[C@H](NC(=O)[C@H](N)c3ccccc3)C(=O)N2[C@H]1C(=O)O` [AMPICILLIN]: the MBC in assay [1] was found to be 33 µM (≈ 11.5 µg/mL); in assay [4] it was 2 µM (≈ 0.699 µg/mL); in assay [8], 4 µM (≈ 1.4 µg/mL); in assay [9] it was 46 µM (≈ 16.1 µg/mL); in assay [14] it was 22 µM (≈ 7.69 µg/mL); in [16] it was 6 µM (≈ 2.1 µg/mL). The minimum bactericidal concentration (MBC) came out at 10 µM (≈ 3.49 µg/mL) in assay [19] and 6 µM (≈ 2.1 µg/mL) in [20]. The MIC in [1] stood at 11 µM (≈ 3.84 µg/mL); in assay [4], 1 µM (≈ 0.349 µg/mL); in assay [9] it was 23 µM (≈ 8.04 µg/mL); in assay [14], 11 µM (≈ 3.84 µg/mL); in assay [16], 3 µM (≈ 1.05 µg/mL); in assay [19], 5 µM (≈ 1.75 µg/mL). The same molecule returned a minimal inhibitory concentration (MIC) in assay [20] of 3 µM (≈ 1.05 µg/mL). The zone of inhibition at 10 µg/disc in [21] was determined as 33 mm; in [22] it was 15 mm; in assay [23], 12 mm; in assay [24], 23 mm; in assay [25], 16 mm; in [26] it was 18 mm. In assay [27], the zone of inhibition at 10 µg/disc came to 26 mm.

In assay [6], NYSTATIN gave an MFC of 140 µM and an MIC of 70 µM. Besides, in assay [12], the MFC was 60 µM and the MIC was 30 µM.

Usually MBC stands for the lowest tested concentration that kills the bacteria rather than only halting them. High values mean less potent killing, low ones more potent killing. For orientation: MIC means the least concentration at which growth counts as inhibited. One may read the MFC as the lowest tested concentration that kills the fungus rather than only halting it. A higher MFC goes with weaker fungicidal potency.
